Consider twelve compounds from ChEMBL document CHEMBL1128450, “Mononucleoside phosphotriester derivatives with S-acyl-2-thioethyl bioreversible phosphate-protecting groups: intracellular delivery of 3'-azido-2',3'-dideoxythymidine 5'-monophosphate” (J Med Chem, 1995).

A short description of data set [1]: Half life evaluated in Total Cell Extract(TCE). It counts as ADME. The settings on record: for half-life: total cell extract (TCE). Put shortly: (§1)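 Compounds at 5 × 10⁻⁵ M initial were incubated at 37 °C in total cell extract from CEM-SS cells. Crude aliquots were analysed by on-line precolumn-cleaning HPLC, with and without ion-pairing reagent, on a C18 column using an ammonium acetate/acetonitrile gradient, with areas read at 266 nm. Half-lives came from pseudo-first-order rate constants fitted to kinetic models by exponential regression.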

In data set [2] the test system is CEM-SS. Nature of the data set: Antiviral activity in CEM-SS cell line infected with HIV-1 and cytotoxic concentration required to reduce the viability of uninfected cells by 50%. The class given is functional. The following applies: Homo sapiens. Put shortly: (§2)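 Uninfected cells were exposed to compound for 5 days, and viability was read by colorimetric MTT test. Values average at least three separate experiments.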

The subject of data set [3] is CEM-SS. Nature of the data set: Antiviral activity in CEM-SS cell line infected with HIV-1 and Concentration required to inhibit the replication of HIV-1 by 50% was determined. The settings on record: Homo sapiens. It counts as functional, cell-based. The method in brief:
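Cells infected with HIV-LAI at 100 TCID50 for 30 min, washed twice, then cultured with a range of compound concentrations for 5 days (6 days for CEM/TK⁻). Virus production was read as reverse transcriptase activity in the culture supernatant. EC50 was taken from a median effect plot of the dose–effect data, averaging at least three separate experiments.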

Data set [4] relates to MT4. Nature of the data set: Antiviral activity in MT-4 cell line infected with HIV-1 and Concentration required to inhibit the replication of HIV-1 by 50% was determined. It counts as functional, cell-based. The settings on record: Homo sapiens. The method in brief:
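HIV-1 IIIB at 50 TCID50 adsorbed to MT-4 cells for 30 min, followed by two washes and 5 days of culture with graded compound concentrations. Protection from virus-induced cytopathogenicity was read by MTT reduction to formazan. EC50 was taken from a median effect plot, averaging at least three separate experiments.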

In data set [5] the test system is MT4. Nature of the data set: Antiviral activity in MT-4 cell line infected with HIV-1 and cytotoxic concentration required to reduce the viability of uninfected cells by 50%. The class given is functional. The following applies: Homo sapiens. The method in brief: as §2
Data set [6] in a line: Selectivity Index measured as the ratio of CC50(CEM-SS) to EC50(CEM-SS). The class given is functional.
Data set [7] can be described thus: Selectivity Index measured as the ratio of CC50(CEM/TK) to EC50(CEM/TK). It counts as functional.
Data set [8] in a line: Half life evaluated in Culture Medium(CM). The class given is ADME. The settings on record: for half-life: culture medium (CM). The method in brief: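 Compounds at 5 × 10⁻⁵ M initial were incubated at 37 °C in RPMI 1640 with 10% heat-inactivated fetal calf serum. Crude aliquots were analysed by on-line ISRP precolumn-cleaning HPLC, with and without tetrabutylammonium ion-pairing, on a C18 column using an ammonium acetate pH 6.0/acetonitrile gradient. Species were quantified from peak areas at 266 nm. Half-lives were derived from pseudo-first-order rate constants fitted by mono- or polyexponential regression.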

Data set [9] relates to CEM/TK- (Homo sapiens). In words: Antiviral activity in CEM/TK cell line infected with HIV-1 and Concentration required to inhibit the replication of HIV-1 by 50% was determined.
Data set [10] concerns CEM/TK- (Homo sapiens). Nature of the data set: Antiviral activity in CEM/TK cell line infected with HIV-1 and cytotoxic concentration required to reduce the viability of uninfected cells by 50%.
A short description of data set [11]: Half life evaluated in Total Cell Extract(TCE) for determination 1. It counts as ADME. The method in brief: as §1
A short description of data set [12]: Half life evaluated in Total Cell Extract(TCE) for determination 2. It counts as ADME. Put shortly:
as §1

The nature of data set [13]: Half life evaluated in Total Cell Extract(TCE) for determination 3. The class given is ADME. Put shortly:
as §1

Several values for one entry are separate records, joined by “and”; a condition that tells them apart may be missing. Identical values can stand only once. A value given as a limit tells only on which side of the number the result lay.

Consider `Cc1cn(C2CC(N=[N+]=[N-])C(COP(=O)(OCCSC(=O)C(C)(C)C)OCCSC(=O)C(C)(C)C)O2)c(=O)[nH]c1=O` (centres undefined), for which the half-life was 1.05 h in [1] and 103 h in data set [8]. For the same compound, the CC50 in the data set on CEM-SS [2], in the data set with MT4 [5] and in the data set with CEM/TK- (Homo sapiens) [10] was > 10000 nM throughout. Moreover, the EC50 is 15 nM in the data set with CEM-SS [3], 810 nM in the data set with MT4 [4] and 450 nM in the data set with CEM/TK- (Homo sapiens) [9]. Also, the Selectivity index in data set [6] was > 670; in [7], > 22.
On to `Cc1cn(C2CC(N=[N+]=[N-])C(COP(=O)(OCCSC(=O)C(C)C)OCCSC(=O)C(C)C)O2)c(=O)[nH]c1=O` (centres undefined), for which the half-life was 0.75 h in data set [1] and 9 h in data set [8]. For the same compound, the CC50 in the data set with CEM-SS [2], in the data set on MT4 [5] and in the data set on CEM/TK- (Homo sapiens) [10] was > 10000 nM throughout. For the same compound, the EC50 with CEM-SS [3] came to 46 nM; with MT4 [4] it was 48 nM; in the data set on CEM/TK- (Homo sapiens) [9], 520 nM. Besides, the Selectivity index is > 200 in data set [6] and > 17 in data set [7].
Regarding `Cc1cn([C@H]2C[C@H](N=[N+]=[N-])[C@@H](COP(=O)(O)O)O2)c(=O)[nH]c1=O` [AZIDOTHYMIDINE MONOPHOSPHATE], in data set [1], the T1/2 came out at 4 h and the half-life was 4 h. In addition, in [8], the T1/2 was 72 h and 67 h; the half-life is 50 h.
Turning to `CC(=O)SCCOP(=O)(O)OCC1OC(n2cc(C)c(=O)[nH]c2=O)CC1N=[N+]=[N-]` (centres undefined), the half-life in [1] is < 0.0833 h; in data set [8] it was 8.9 h.
Take `Cc1cn(C2CC(N=[N+]=[N-])C(COP(=O)(OCOC(=O)C(C)(C)C)OCOC(=O)C(C)(C)C)O2)c(=O)[nH]c1=O` (centres undefined): the CC50 with CEM-SS [2] was found to be 67000 nM; with MT4 [5], 59000 nM; in the data set with CEM/TK- (Homo sapiens) [10], 65500 nM. Also, the values for the EC50 in the data set on CEM-SS [3], in the data set on MT4 [4] and in the data set with CEM/TK- (Homo sapiens) [9] were 77 nM, 52 nM and 255 nM, respectively. For the same compound, the Selectivity index was found to be 860 in data set [6] and 250 in data set [7].
Regarding `Cc1cn(C2CC(N=[N+]=[N-])C(COP(=O)(O)OCCSC(=O)C(C)C)O2)c(=O)[nH]c1=O` (centres undefined), the half-life in [1] was 7.1 h; in [8], 12.3 h.
On to `Cc1cn([C@H]2C[C@H](N=[N+]=[N-])[C@@H](CO)O2)c(=O)[nH]c1=O` [ZIDOVUDINE], for which the CC50 with CEM-SS [2] was > 100000 nM; with MT4 [5], 75000 nM; in the data set on CEM/TK- (Homo sapiens) [10], > 100000 nM. In addition, the EC50 was 6 nM in the data set on CEM-SS [3], 17 nM in the data set with MT4 [4] and > 100000 nM in the data set on CEM/TK- (Homo sapiens) [9]. In addition, in data set [6], the Selectivity index is > 17300.
Turning to `Cc1cn(C2CC(N=[N+]=[N-])C(COP(=O)(OCCSC(=O)c3ccccc3)OCCSC(=O)c3ccccc3)O2)c(=O)[nH]c1=O` (centres undefined), the CC50 in the data set with CEM-SS [2], in the data set with MT4 [5] and in the data set on CEM/TK- (Homo sapiens) [10] was > 1000 nM each time. Moreover, the values for the EC50 with CEM-SS [3], with MT4 [4] and in the data set with CEM/TK- (Homo sapiens) [9] were 125 nM, 76 nM and 320 nM, respectively. For the same compound, the values for the Selectivity index in data set [6] and in [7] were > 8 and > 4, respectively.
Consider `Cc1cn(C2CC(N=[N+]=[N-])C(COP(=O)(O)OCCSC(=O)C(C)(C)C)O2)c(=O)[nH]c1=O` (centres undefined), for which the half-life in data set [1] was 7.2 h; in [8] it was 21.3 h.
In the case of `Cc1cn(C2CC(N=[N+]=[N-])C(COP(=O)(OCCSSCCO)OCCSSCCO)O2)c(=O)[nH]c1=O` (centres undefined), the CC50 in the data set on CEM-SS [2], in the data set on MT4 [5] and with CEM/TK- (Homo sapiens) [10] was > 100000 nM in each case. Besides, the EC50 in the data set on CEM-SS [3] turned out to be 23 nM; in the data set with MT4 [4], 54 nM; in the data set with CEM/TK- (Homo sapiens) [9], 550 nM. The Selectivity index in [6] is > 4300; in data set [7], > 180.
Turning to `Cc1cn(C2CC(N=[N+]=[N-])C(COP(=O)(O)OCCS)O2)c(=O)[nH]c1=O` (centres undefined), the half-life was 2.3 h in [11], 9 h in [12] and 10.5 h in data set [13].
In the case of `CC(=O)SCCOP(=O)(OCCSC(C)=O)OCC1OC(n2cc(C)c(=O)[nH]c2=O)CC1N=[N+]=[N-]` (centres undefined), the half-life in data set [1] was < 0.0833 h; in [8], 9 h. Further, the figures for the CC50 in the data set on CEM-SS [2], in the data set with MT4 [5] and in the data set on CEM/TK- (Homo sapiens) [10] were 93000 nM, 67000 nM and > 100000 nM, respectively. Also, the EC50 in the data set with CEM-SS [3] worked out at 22 nM; in the data set with MT4 [4] it was 50 nM; in the data set on CEM/TK- (Homo sapiens) [9], 49 nM. Further, the Selectivity index in data set [6] is 4300; in [7], > 2050.
